The target of assay [1] is DNA topoisomerase 2-alpha (Homo sapiens) (UniProt P11388). Description: Inhibition of DNA topoisomerase 2 alpha assessed as ATP-dependent decatenation of DNA in cell free system.
Another assay has as its system HL-60. In words: Cytotoxicity against human HL60 cells after 72 hrs by MTT assay. It is filed as functional, cell-based. The conditions noted are these: HL-60, 72 h. In outline:
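Leukemia cells seeded in 96-well plates and exposed in triplicate to graded compound concentrations for 72 h at 37 °C. Viability was read by MTT. IC50 was derived by the Logit method from at least three independent experiments.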
In general terms: Tetrazolium assays rely on reduction of a dye to a coloured formazan, in cell work by metabolically active cells.

For a further assay, the system named is MDA-MB-231. Description: Cytotoxicity against human MDA-MB-231 cells after 72 hrs by MTT assay. The conditions noted are these: MDA-MB-231, 72 h. It is filed as functional, cell-based.
For another assay, the system named is KB. In words: Cytotoxicity against human KB cells after 72 hrs by MTT assay. It is filed as functional, cell-based.

SMILES strings stand for the structures. Calls of active or inactive are those of the source. The rule behind the calls is not given here.

DNA topoisomerase 2-alpha (Homo sapiens), sequence (P11388 whole entry): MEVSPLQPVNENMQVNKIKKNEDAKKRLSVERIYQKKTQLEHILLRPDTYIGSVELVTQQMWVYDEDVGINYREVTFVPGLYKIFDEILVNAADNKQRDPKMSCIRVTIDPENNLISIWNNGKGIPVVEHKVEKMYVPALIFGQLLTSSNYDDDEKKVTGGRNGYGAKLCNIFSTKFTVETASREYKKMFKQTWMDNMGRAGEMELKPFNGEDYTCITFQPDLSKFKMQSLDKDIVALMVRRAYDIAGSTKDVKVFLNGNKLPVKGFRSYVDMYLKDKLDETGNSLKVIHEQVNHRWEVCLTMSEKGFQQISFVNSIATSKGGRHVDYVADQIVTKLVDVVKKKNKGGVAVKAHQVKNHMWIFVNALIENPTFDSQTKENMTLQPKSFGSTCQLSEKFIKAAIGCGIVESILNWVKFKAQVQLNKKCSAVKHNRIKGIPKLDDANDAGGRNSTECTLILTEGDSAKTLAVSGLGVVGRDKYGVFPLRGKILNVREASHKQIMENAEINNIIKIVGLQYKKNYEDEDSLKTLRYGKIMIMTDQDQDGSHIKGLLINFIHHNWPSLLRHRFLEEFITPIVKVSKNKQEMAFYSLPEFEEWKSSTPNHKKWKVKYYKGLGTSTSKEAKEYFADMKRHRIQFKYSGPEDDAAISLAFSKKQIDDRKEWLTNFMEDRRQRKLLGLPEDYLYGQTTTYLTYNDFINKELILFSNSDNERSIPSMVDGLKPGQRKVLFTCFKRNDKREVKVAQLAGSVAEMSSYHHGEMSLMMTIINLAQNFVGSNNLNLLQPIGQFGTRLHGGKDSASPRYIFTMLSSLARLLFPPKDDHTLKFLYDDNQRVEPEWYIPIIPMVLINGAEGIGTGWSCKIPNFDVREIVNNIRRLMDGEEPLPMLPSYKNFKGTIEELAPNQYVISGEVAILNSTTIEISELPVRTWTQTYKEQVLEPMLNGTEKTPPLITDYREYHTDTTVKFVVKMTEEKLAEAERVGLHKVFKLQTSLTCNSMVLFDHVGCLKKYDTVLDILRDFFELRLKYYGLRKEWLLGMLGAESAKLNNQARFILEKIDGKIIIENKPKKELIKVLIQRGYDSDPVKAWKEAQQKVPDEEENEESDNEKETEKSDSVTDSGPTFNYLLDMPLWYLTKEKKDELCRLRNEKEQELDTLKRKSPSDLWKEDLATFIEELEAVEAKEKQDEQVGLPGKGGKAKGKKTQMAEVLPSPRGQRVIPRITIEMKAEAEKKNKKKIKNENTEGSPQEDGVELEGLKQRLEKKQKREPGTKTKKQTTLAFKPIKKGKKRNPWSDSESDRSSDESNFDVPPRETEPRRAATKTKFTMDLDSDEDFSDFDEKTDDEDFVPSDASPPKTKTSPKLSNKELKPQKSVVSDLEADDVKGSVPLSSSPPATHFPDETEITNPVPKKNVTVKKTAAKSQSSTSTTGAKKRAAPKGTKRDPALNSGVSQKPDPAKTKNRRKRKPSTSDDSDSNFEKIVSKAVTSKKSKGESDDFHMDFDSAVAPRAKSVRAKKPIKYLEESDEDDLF

For orientation: IC50 means the midpoint of a concentration-inhibition curve. Read a low IC50 as higher potency. With `CC(=O)Oc1cc(C)cc2c1C(=O)c1c(OC(C)=O)cc(O[C@@H]3O[C@@H](C)[C@H](OC(C)=O)[C@@H](OC(C)=O)[C@H]3OC(C)=O)cc1C2OC(C)=O` (mixture of isomers), the inhibition entry in assay [1] is “Active”. Besides, the IC50 with HL-60 stood at 1.5 µM; in the assay with MDA-MB-231, 1.7 µM; in the assay with KB, 1.1 µM.
Consider `CC(=O)O[C@@H]1[C@@H](O)[C@@H](OC(C)=O)[C@H](Oc2cc(O)c3c(c2)C(=O)c2cc(C)cc(O)c2C3=O)O[C@H]1C`, for which the IC50 in the assay with HL-60, in the assay with MDA-MB-231 and in the assay on KB was above 20 µM each time.
In the case of `CC(=O)O[C@@H]1[C@@H](O)[C@@H](O)[C@H](Oc2cc(O)c3c(c2)C(=O)c2cc(C)cc(O)c2C3=O)O[C@H]1C`, the inhibition entry in assay [1] is “Active”. Besides, the IC50 with HL-60 is above 20 µM; in the assay with MDA-MB-231 it was 7.9 µM; in the assay with KB it was above 20 µM.
Consider `CCCC(=O)O[C@@H]1[C@@H](O)[C@H](C)O[C@@H](Oc2cc(O)c3c(c2)C(=O)c2cc(C)cc(O)c2C3=O)[C@@H]1OC(=O)CCC`, for which the IC50 in the assay with HL-60, with MDA-MB-231 and in the assay with KB was above 20 µM each time.
On to `CC(=O)O[C@@H]1[C@@H](OC(C)=O)[C@@H](O)[C@H](Oc2cc(O)c3c(c2)C(=O)c2cc(C)cc(O)c2C3=O)O[C@H]1C`, for which the values for the IC50 in the assay with HL-60, in the assay on MDA-MB-231 and in the assay with KB were above 20 µM, 1.2 µM and above 20 µM, respectively.
As to `CC(=O)O[C@@H]1[C@@H](O)[C@H](C)O[C@@H](Oc2cc(O)c3c(c2)C(=O)c2cc(C)cc(O)c2C3=O)[C@@H]1OC(C)=O`, the inhibition entry in assay [1] was “Active”. Moreover, the IC50 is 3.6 µM in the assay on HL-60, above 20 µM in the assay with MDA-MB-231 and 1.1 µM in the assay on KB.
Turning to `CC(=O)O[C@@H]1[C@@H](O[C@@H]2O[C@@H](C)[C@H](O)[C@@H](OC(C)=O)[C@H]2OC(C)=O)[C@H](C)O[C@@H](Oc2cc(O)c3c(c2)C(=O)c2cc(C)cc(O)c2C3=O)[C@@H]1OC(C)=O`, the inhibition entry in assay [1] is “Active”. The figures for the IC50 with HL-60, in the assay with MDA-MB-231 and in the assay with KB were 11.8 µM, above 20 µM and 8.3 µM, respectively.
Regarding `CC(=O)OC1c2cc(C)cc(O)c2C(=O)c2c(O)cc(O[C@@H]3O[C@@H](C)[C@H](O)[C@@H](OC(C)=O)[C@H]3OC(C)=O)cc21` (mixture of isomers), the figures for the IC50 in the assay on HL-60, in the assay on MDA-MB-231 and with KB were 0.8 µM, 0.4 µM and 0.3 µM, respectively.
For `Cc1cc(O)c2c(c1)C(=O)c1cc(O)cc(O)c1C2=O` [EMODIN], in that order: above 20 µM, above 20 µM and above 20 µM.
As to `COc1cc(C)cc2c1C(=O)c1c(OC)cc(O[C@@H]3O[C@@H](C)[C@H](O)[C@@H](OC(C)=O)[C@H]3OC(C)=O)cc1C2=O`, the IC50 in the assay on HL-60, with MDA-MB-231 and with KB was above 20 µM each time.

For the origin of these results see ChEMBL document CHEMBL1177676, “Synthesis and biological evaluation of cytotoxic activity of novel anthracene L-rhamnopyranosides” (Bioorg Med Chem, 2010).
